Data published in ChEMBL document CHEMBL3994606, “Ring-opened tetrahydro-γ-carbolines display cytotoxicity and selectivity with histone deacetylase isoforms” (Eur J Med Chem, 2017).
Activity calls are given as the source filed them. The rule behind the calls is not given here.

Experiments:
[1] = biological target: T1, Protein deacetylase HDAC6 (Homo sapiens, UniProt Q9UBN7); test: Inhibition of full length human recombinant N-terminal GST-tagged HDAC6 expressed in Sf9 cells using RHKK(Ac) as substrate after 90 mins by fluorimetric method
T1 sequence (Q9UBN7 whole entry): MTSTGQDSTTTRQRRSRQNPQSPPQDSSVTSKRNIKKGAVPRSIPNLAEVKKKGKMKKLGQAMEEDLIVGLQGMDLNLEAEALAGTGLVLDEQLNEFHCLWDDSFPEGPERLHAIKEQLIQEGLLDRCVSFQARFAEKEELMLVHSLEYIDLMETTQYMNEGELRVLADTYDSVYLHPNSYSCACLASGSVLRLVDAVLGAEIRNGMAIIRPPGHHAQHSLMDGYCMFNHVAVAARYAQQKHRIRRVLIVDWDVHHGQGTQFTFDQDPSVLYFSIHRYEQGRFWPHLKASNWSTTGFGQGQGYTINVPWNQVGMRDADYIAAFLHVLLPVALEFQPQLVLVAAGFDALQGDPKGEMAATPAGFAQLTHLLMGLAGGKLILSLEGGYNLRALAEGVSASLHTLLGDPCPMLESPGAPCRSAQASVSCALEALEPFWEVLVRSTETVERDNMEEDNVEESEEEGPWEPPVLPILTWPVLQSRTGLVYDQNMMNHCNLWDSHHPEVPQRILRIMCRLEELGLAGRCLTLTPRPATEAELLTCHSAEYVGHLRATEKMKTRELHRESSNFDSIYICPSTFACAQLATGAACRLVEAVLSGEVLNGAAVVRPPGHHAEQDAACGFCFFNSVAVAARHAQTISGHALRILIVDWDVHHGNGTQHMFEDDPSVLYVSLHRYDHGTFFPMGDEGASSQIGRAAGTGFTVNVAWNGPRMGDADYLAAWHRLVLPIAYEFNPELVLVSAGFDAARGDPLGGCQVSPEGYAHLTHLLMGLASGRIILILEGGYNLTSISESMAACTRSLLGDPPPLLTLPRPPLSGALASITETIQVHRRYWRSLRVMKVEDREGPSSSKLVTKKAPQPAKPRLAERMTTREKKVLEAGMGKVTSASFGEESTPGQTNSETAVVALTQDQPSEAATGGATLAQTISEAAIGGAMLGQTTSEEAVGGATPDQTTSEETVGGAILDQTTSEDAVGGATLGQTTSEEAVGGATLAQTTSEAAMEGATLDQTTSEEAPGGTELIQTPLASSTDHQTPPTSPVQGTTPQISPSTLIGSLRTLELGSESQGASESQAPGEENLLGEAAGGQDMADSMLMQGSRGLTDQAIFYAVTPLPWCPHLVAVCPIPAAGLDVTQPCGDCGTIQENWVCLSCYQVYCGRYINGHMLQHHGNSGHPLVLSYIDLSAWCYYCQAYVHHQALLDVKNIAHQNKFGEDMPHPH

Histone deacetylase 1 = Histone deacetylase 1 (Homo sapiens, UniProt Q13547); test: Inhibition of full length human recombinant C-terminal FLAG-His-tagged HDAC1 expressed in Sf21 cells using RHKK(Ac) as substrate after 60 mins by fluorimetric method
Chain of Histone deacetylase 1 (Q13547 whole entry): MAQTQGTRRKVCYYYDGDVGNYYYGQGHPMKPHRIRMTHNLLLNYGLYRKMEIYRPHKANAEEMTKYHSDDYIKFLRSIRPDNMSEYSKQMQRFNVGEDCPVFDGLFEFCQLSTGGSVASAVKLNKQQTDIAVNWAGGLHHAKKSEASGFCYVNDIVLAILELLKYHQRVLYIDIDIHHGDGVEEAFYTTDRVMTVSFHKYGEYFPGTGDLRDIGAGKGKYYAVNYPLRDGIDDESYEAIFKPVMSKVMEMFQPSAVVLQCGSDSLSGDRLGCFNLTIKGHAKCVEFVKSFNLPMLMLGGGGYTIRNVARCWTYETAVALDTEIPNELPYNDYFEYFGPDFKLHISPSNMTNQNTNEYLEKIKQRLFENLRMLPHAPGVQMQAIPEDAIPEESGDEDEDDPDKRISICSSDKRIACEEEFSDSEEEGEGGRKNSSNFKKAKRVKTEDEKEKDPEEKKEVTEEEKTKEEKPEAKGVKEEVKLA

HCT-116 [2] = test: Antiproliferative activity against human HCT116 cells after 48 hrs by SRB assay; format: functional; settings: HCT-116, 48 h
Summary of the method: (§1)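 Cells seeded at 3-5 x 10³ cells/well. A T0 plate was fixed with 10% TCA at drug addition, and the rest were incubated 48 h with compound or DMSO, then TCA-fixed and stained with 0.4% SRB in 1% AcOH. Dye was extracted with 10 mM trizma base and read at 515 nm.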

PC-3 = test: Antiproliferative activity against human PC3 cells after 48 hrs by SRB assay; format: functional; settings: PC-3, 48 h; summary of the method: as §1
Homo sapiens [3] = species: Homo sapiens; test: Selectivity ratio of IC50 for full length human recombinant C-terminal FLAG-His-tagged HDAC1 to IC50 for full length human recombinant N-terminal GST-tagged HDAC6
A549 = test: Antiproliferative activity against human A549 cells after 48 hrs by SRB assay; format: functional; settings: A549, 48 h; summary of the method: as §1
Homo sapiens [4] = species: Homo sapiens; test: Selectivity ratio of IC50 for full length human recombinant C-terminal GST-tagged HDAC2 to IC50 for full length human recombinant N-terminal GST-tagged HDAC6
Histone deacetylase 2 = Histone deacetylase 2 (Homo sapiens, UniProt Q92769); test: Inhibition of full length human recombinant C-terminal GST-tagged HDAC2 expressed in insect cells using RHKK(Ac) as substrate after 60 mins by fluorimetric method
Chain of Histone deacetylase 2 (Q92769 whole entry): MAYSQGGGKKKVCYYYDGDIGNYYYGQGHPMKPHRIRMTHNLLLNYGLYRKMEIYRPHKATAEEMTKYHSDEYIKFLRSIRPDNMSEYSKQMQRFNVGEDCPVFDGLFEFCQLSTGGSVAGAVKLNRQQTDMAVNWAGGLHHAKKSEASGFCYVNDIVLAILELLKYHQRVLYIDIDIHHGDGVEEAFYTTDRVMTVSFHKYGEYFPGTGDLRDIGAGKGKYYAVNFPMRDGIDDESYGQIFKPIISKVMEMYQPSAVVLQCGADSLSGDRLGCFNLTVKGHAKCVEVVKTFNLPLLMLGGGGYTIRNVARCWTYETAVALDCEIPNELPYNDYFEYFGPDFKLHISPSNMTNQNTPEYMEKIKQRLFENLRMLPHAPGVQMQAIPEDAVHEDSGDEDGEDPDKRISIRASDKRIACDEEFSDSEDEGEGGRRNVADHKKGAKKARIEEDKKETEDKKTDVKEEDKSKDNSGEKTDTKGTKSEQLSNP

[5] = biological target: T2, Protein deacetylase HDAC6 (Homo sapiens) (UniProt Q9UBN7); test: Inhibition of HDAC6 in human HCT116 cells assessed as upregulation of acetylated tubulin levels at 2.5 uM after 6 hrs by Western blot method; format: cell-based
T2 sequence (whole entry): T1 sequence (Q9UBN7 whole entry)
Summary of the method: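 HCT116 cells treated 6 h with compound, then lysates probed by western blot for acetyl-tubulin, with ECL detection.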

HCT-116 [6] = test: Induction of apoptosis in human HCT116 cells assessed as increase in cleaved caspase 3 levels at 1.25 to 2.5 uM after 48 hrs Western blot method; format: functional, cell-based
HCT-116 [7] = test: Induction of apoptosis in human HCT116 cells assessed as increase in cleaved PARP levels at 1.25 to 2.5 uM after 48 hrs Western blot method; format: functional, cell-based
Homo sapiens [8] = species: Homo sapiens; test: Inhibition of class 1 HDAC in human HCT116 cells assessed as upregulation of acetylated histone H3 levels at 2.5 uM after 6 hrs by Western blot method; format: cell-based
HCT-116 [9] = test: Cell cycle arrest in human HCT116 cells assessed as accumulation at sub-G1 phase after 48 hrs by propidium iodide staining-based flow cytometric method; format: functional
Summary of the method: (§2)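 HCT116 cells treated 48 h, then fixed overnight in 75% EtOH at -20 °C and washed in cold PBS. They were incubated 30 min at room temperature in 0.1 M phosphate-citric acid buffer (pH 7.8) and stained with propidium iodide buffer containing 0.1% Triton X-100 and RNase A. The sub-G1 fraction was measured by flow cytometry.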

HCT-116 [10] = test: Anticlonogenic activity against human HCT116 cells after 24 hrs by crystal violet staining-based assay; format: functional, cell-based
Summary of the method: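 Cells exposed to a range of concentrations or DMSO vehicle for 24 h, washed, trypsinized and replated at 500 cells/well; after 14 days colonies were fixed and stained with 0.5% crystal violet in 70% EtOH. Colonies of more than 50 cells were counted, and survival fraction was taken relative to DMSO control.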

HCT-116 [11] = test: Cell cycle arrest in human HCT116 cells assessed as accumulation at sub-G1 phase at 5 uM after 48 hrs by propidium iodide staining-based flow cytometric method; format: functional; summary of the method: as §2

SMILES	IC50 [1]	IC50 (Histone deacetylase 1)	GI50 (HCT-116 [2])	GI50 (PC-3)	Ratio IC50 (Homo sapiens [3])	GI50 (A549)	Ratio IC50 (Homo sapiens [4])	IC50 (Histone deacetylase 2)	Acetylated tubulin upregulation (qualitative) [5]	Activity (HCT-116 [6])	Activity (HCT-116 [7])	Acetylated histone H3 upregulation (qualitative) (Homo sapiens [8])	Activity (HCT-116 [9])	Activity (HCT-116 [10])	Activity (HCT-116 [11])
CN1CCc2c(c3ccccc3n2S(=O)(=O)c2cccc(/C=C/C(=O)NO)c2)C1	189 nM	2700 nM	640 nM	1840 nM	14	2450 nM	16	3130 nM							
Cc1c(CN(C)C)c2ccccc2n1S(=O)(=O)c1cccc(/C=C/C(=O)NO)c1	84.9 nM	1850 nM	500 nM	1690 nM	21	1920 nM	15	1340 nM	Active	Active	Active	inactive	Dose-dependent effect	Dose-dependent effect	
Cc1c(CN(C)C)c2ccccc2n1Cc1ccc(C(=O)NO)cc1	6.17 nM	9730 nM	> 5000 nM	> 5000 nM	1580	> 5000 nM	> 1620	> 10000 nM							
Cc1c(CN(C)C)c2ccccc2n1S(=O)(=O)c1ccc(/C=C/C(=O)NO)cc1	63 nM	4010 nM	550 nM	700 nM	63	1560 nM	20	1270 nM	Active	Active	Active	inactive	Dose-dependent effect	Dose-dependent effect	
CN(C)Cc1cn(Cc2ccc(C(=O)NO)cc2)c2ccccc12	21.7 nM	7130 nM	> 5000 nM	3930 nM	328	> 5000 nM	562	12200 nM							
CN(C)C(=O)c1cn(Cc2ccc(C(=O)NO)cc2)c2ccccc12	8.01 nM	5720 nM	> 5000 nM	> 5000 nM	714	> 5000 nM	> 1250	> 10000 nM							
CN1CCc2c(c3ccccc3n2Cc2ccc(C(=O)NO)cc2)C1 [TUBASTATIN A]			> 5000 nM	> 5000 nM		> 5000 nM				inactive	inactive				Active
CN(C)Cc1cn(S(=O)(=O)c2cccc(/C=C/C(=O)NO)c2)c2ccccc12	89.3 nM	1510 nM	540 nM	1030 nM	16	1870 nM	18	1640 nM	Active	Active	Active	inactive	Dose-dependent effect	Dose-dependent effect	
